Results taken from ChEMBL document CHEMBL4402601, “Discovery of a Silicon-Containing Pan-Genotype Hepatitis C Virus NS5A Inhibitor” (J Med Chem, 2020).

Experiments:
[1] = tested on: Hepatitis C virus; experiment: Antiviral activity against Hepatitis C virus subtype 1b Con1 replicon expressing NS5A L31W mutant infected in human HuH7 cells assessed as reduction in viral replication incubated for 3 days by luciferase reporter gene assay; format: functional, organism-based, Hepacivirus hominis; settings: subtype 1b Con1, Huh-7, 72 h
Method in brief: (§1)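 NS5A resistance-associated variants introduced into GT1a-H77 or GT1b-Con1 replicons. In transient assays, each variant replicon was electroporated into a Huh-7-derived cell line. Inhibition measured as drop in luciferase signal. Percent inhibition computed per concentration; EC50 from 4-parameter logistic nonlinear fit. Fold resistance is variant EC50 relative to the matching reference replicon.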

[2] = Half life in mouse at 10 mg/kg, po by UPLC-MS/MS analysis; format: ADME, organism-based; settings: in vivo
Method in brief: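 Overnight-fasted mice given a single 10 mg/kg oral dose in 2:2:96 (v/v) alcohol : Tween 80 : glucose injection. Plasma levels by UPLC-MS/MS. Bioavailability derived against a 2 mg/kg iv arm using the same formulation diluted 2.5 times with 10% glucose injection.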

[3] = Volume of distribution in mouse at 2 mg/kg, iv by UPLC-MS/MS analysis; format: ADME, organism-based; settings: in vivo
Method in brief: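 Mice fasted overnight, given a single 2 mg/kg iv dose. Vehicle was the oral formulation (2:2:96 alcohol:Tween 80:glucose injection) diluted 2.5-fold with 10% glucose injection. Plasma concentrations measured by UPLC-MS/MS.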

[4] = Drug distribution in mouse plasma at 10 mg/kg, po incubated for 24 hrs by UPLC-MS/MS analysis; format: ADME, organism-based
Method in brief: (§2)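 Oral dosing in mice and rats; compound measured in plasma and liver by UPLC-MS/MS at each time point, n = 3 (mean ± SD). LPR is mean liver concentration divided by mean plasma concentration.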

[5] = tested on: Hepatitis C virus; experiment: Antiviral activity against Hepatitis C virus subtype 1a H77 subgenomic replicon expressing NS5A Y93N mutant infected in human HuH7 cells assessed as reduction in viral replication incubated for 3 days by luciferase reporter gene assay; format: functional, organism-based, Hepacivirus hominis; settings: subtype 1a H77, Huh-7, 72 h; method in brief: as §1
[6] = tested on: Hepatitis C virus; experiment: Resistance index, ratio of EC50 for Hepatitis C virus subtype 1b Con1 subgenomic replicon expressing NS5A L31W mutant infected in human HuH7 cells to EC50 for Hepatitis C virus subtype 1b Con1 subgenomic replicon expressing NS5A infected in human HuH7 cells; format: functional, Hepacivirus hominis
[7] = Drug distribution in mouse plasma at 10 mg/kg, po incubated for 3 hrs by UPLC-MS/MS analysis; format: ADME, organism-based; method in brief: as §2
[8] = tested on: Hepatitis C virus; experiment: Resistance index, ratio of EC50 for Hepatitis C virus subtype 1b Con1 subgenomic replicon expressing NS5A Y93H mutant infected in human HuH7 cells to EC50 for Hepatitis C virus subtype 1b Con1 subgenomic replicon expressing NS5A infected in human HuH7 cells; format: functional, Hepacivirus hominis
[9] = tested on: Hepatitis C virus; experiment: Antiviral activity against Hepatitis C virus subtype 1b Con1 replicon expressing NS5A Y93H mutant infected in human HuH7 cells assessed as reduction in viral replication incubated for 3 days by luciferase reporter gene assay; format: functional, organism-based, Hepacivirus hominis; settings: subtype 1b Con1, Huh-7, 72 h; method in brief: as §1
[10] = MRT in dog at 5 mg/kg, po by UPLC-MS/MS analysis; format: ADME, organism-based, Canis lupus familiaris; settings: in vivo
[11] = tested on: Hepatitis C virus; experiment: Antiviral activity against Hepatitis C virus subtype 1b Con1 replicon expressing NS5A L31V mutant infected in human HuH7 cells assessed as reduction in viral replication incubated for 3 days by luciferase reporter gene assay; format: functional, organism-based, Hepacivirus hominis; settings: subtype 1b Con1, Huh-7, 72 h; method in brief: as §1
[12] = tested on: Hepatitis C virus; experiment: Resistance index, ratio of EC50 for Hepatitis C virus subtype 1b Con1 subgenomic replicon expressing NS5A L31V mutant infected in human HuH7 cells to EC50 for Hepatitis C virus subtype 1b Con1 subgenomic replicon expressing NS5A infected in human HuH7 cells; format: functional, Hepacivirus hominis
[13] = Ratio of drug distribution in mouse liver to drug distribution in mouse plasma measured after 24 hrs by UPLC-MS/MS analysis; format: ADME, cell-free; method in brief: as §2
[14] = tested on: Hepatitis C virus; experiment: Antiviral activity against Hepatitis C virus subtype 3a subgenomic replicon expressing NS5A infected in human HuH7 cells assessed as reduction in viral replication incubated for 3 days by luciferase reporter gene assay; format: functional, organism-based, Hepacivirus hominis; settings: Huh-7, 72 h
Method in brief: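 HCV replicon cell assay; inhibition of replication read as decrease in luciferase signal. Percent inhibition computed at each compound concentration; EC50 (pM) from nonlinear regression fit to a 4-parameter logistic equation. Values are means of triplicate wells, with each experiment run at least twice.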

## COC(=O)N[C@H](C(=O)N1CCC[C@H]1C(=O)Nc1ccc([C@@H]2CC[C@@H](c3ccc(NC(=O)[C@@H]4CCCN4C(=O)[C@@H](NC(=O)OC)[C@@H](C)OC)cc3)N2c2cc(F)c(N3CC[Si](C)(C)CC3)c(F)c2)cc1)[C@@H](C)OC
[1]
  EC50: 0.0191 nM
[2]
  half-life: 8 h
[3]
  Vd: 1.56 L/kg
[4]
  concentration at 24 h: 58.6 ng/mL
[5]
  EC50: > 0.25 nM
[6]
  Ratio EC50: 11.4
[7]
  concentration at 3 h: 308 ng/mL
[8]
  Ratio EC50: 12.2
[9]
  EC50: 0.0204 nM
[10]
  MRT: 17.5 h
[11]
  EC50: 0.00381 nM
[12]
  Ratio EC50: 2.3
[13]
  Kp at 24 h: 17.9
[14]
  EC50: 0.003 nM
